Published values of several laboratories.
Lines come from different studies, so protocols differ.
Target: Serine/threonine-protein kinase ULK2 (ULK2, Homo sapiens, UniProt Q8IYT8)
One construct used (Q8IYT8 1-1036): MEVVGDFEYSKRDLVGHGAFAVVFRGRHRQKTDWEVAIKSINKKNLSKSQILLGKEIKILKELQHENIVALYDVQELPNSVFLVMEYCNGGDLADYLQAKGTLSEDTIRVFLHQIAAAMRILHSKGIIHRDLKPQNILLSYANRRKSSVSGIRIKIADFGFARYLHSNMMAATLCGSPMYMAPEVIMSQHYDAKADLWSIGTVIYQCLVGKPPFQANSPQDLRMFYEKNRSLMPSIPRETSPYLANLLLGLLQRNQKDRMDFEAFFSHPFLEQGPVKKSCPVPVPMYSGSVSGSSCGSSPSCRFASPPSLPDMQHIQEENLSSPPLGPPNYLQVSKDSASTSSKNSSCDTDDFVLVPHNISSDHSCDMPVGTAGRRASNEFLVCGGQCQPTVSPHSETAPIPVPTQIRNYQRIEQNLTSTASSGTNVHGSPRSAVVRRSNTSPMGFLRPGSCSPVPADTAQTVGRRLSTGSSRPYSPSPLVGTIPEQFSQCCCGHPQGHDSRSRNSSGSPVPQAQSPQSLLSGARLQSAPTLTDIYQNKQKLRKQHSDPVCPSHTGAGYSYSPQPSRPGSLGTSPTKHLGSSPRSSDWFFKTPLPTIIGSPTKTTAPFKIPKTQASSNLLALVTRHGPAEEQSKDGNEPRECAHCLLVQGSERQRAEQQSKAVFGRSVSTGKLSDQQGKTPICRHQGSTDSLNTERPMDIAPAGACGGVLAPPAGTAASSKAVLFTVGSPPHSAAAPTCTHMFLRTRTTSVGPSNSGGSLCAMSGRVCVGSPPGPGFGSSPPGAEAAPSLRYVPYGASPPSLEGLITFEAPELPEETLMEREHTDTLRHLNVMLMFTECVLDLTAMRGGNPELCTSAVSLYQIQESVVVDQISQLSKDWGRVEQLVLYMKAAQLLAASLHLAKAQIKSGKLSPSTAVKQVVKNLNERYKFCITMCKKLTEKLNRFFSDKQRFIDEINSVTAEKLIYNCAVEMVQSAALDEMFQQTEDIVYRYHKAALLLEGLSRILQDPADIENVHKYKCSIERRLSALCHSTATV

O=C1NC(=O)c2cc(Nc3ccc(F)cc3)c(Nc3ccc(F)cc3)cc21
remaining signal (cell-free assay; 0.5 µM): 84.7%

COc1cc(-c2cn(C3CCc4ccccc4N(CC(F)(F)F)C3=O)nn2)ccc1-n1ccc(C)n1 (stereo not shown)
remaining binding (cell-free assay, competition with immobilised ligand; 1 µM): 88%

Cc1ccc(NC(=O)c2ccc(C)c(C(F)(F)F)c2)cc1C#Cc1nn(C2CCC(O)CC2)c2ncnc(N)c12 (stereo not shown)
remaining signal (cell-free assay; 10 µM): 100%

FC(F)(F)Oc1cccc(-c2cnc3ccc(-c4ccncc4)nn23)c1
activity vs control (enzyme activity, inhibitor, radiometric; 1 µM): 110%

Cc1nc(C2CCN(C(=O)c3ccc(OC(F)(F)F)cc3N)CC2)c2ncc(N3CCN(C)CC3)cc2n1
remaining binding (cell-free assay, competition with immobilised ligand; 1 µM): 100%

Nc1ncnc2occ(-c3ccc(NC(=O)Nc4cc(C(F)(F)F)ccc4F)cc3)c12
remaining signal (cell-free assay, inhibitor; 20 µM): 8.8%

N#Cc1ccc(Nc2ccc3[nH]c(=O)[nH]c3c2)c(Cl)c1
remaining binding (cell-free assay, competition with immobilised ligand; 1 µM): 99%

COc1cc2c(Nc3ccc(Br)cc3F)ncnc2cc1OCC1CCN(C)CC1
remaining signal (cell-free assay; 0.5 µM): 108%

CCN1CCN(Cc2ccc(NC(=O)c3ccc(C)c(Oc4ccnc5[nH]ccc45)c3)cc2C(F)(F)F)CC1
inhibition (target engagement in cells, inhibitor, chemoproteomics; Huh-7; 10 µM): -13.4%

CCN(CC)c1ccc(C2=NNC(=O)CC2C)cc1[N+](=O)[O-] (stereo not shown)
remaining activity (enzyme activity, inhibitor; 10 µM): 97%

CCCCN(CCCC)C(=O)CN1C[C@@H](c2cc(OC)c3c(c2)OCO3)[C@H](C(=O)O)[C@H]1CC(C)(C)CCC
remaining binding (cell-free assay, competition with immobilised ligand; 1 µM): 89.2%

CCCS(=O)(=O)Nc1ccc(F)c(C(=O)c2c[nH]c3ncc(-c4ccc(Cl)cc4)cc23)c1F
inhibition (enzyme activity, inhibitor; 1 µM): < 10%

C[C@@]1(Cc2ccc(C#N)cc2)C(=O)N(c2cc(Cl)cc(Cl)c2)c2ncc(C(=O)NC3(c4nc(C5CCC5)no4)CC3)n21
remaining binding (cell-free assay, competition with immobilised ligand; 1 µM): 100%

CC(C)(O)[C@H]1CC[C@H](Nc2ccc3ncc(-c4cccc(C(F)(F)F)c4)n3n2)CC1
remaining activity (enzyme activity, inhibitor; 1 µM): 97.9%

O=C(Nc1cnn(-c2csc(C(=O)NC3COC3)c2)c1)Nc1ccccc1Cl
remaining activity (enzyme activity, inhibitor; 5 µM): 196%

CS(=O)(=O)CCNCc1ccc(-c2ccc3ncnc(Nc4ccc(OCc5cccc(F)c5)c(Cl)c4)c3c2)o1
remaining signal (cell-free assay; 0.5 µM): 104%

Cc1sc(C(=O)NC2COC2)cc1-n1cc(NC(=O)Nc2c(F)cccc2Cl)cn1
remaining activity (enzyme activity, inhibitor; 10 µM): 74.9%

Cc1ccc(C(=O)Nc2ccc(CN3CCN(C)CC3)c(C(F)(F)F)c2)cc1C#Cc1cnc2cccnn12
remaining activity (enzyme activity, inhibitor; 23.5 nM): 94%

CC(=O)N1CCC(c2ccc(C(=O)NC3=NCCN3)cc2C(F)(F)F)CC1
remaining binding (cell-free assay, competition with immobilised ligand; 1 µM): 82%

CN1CC(Oc2cnc(C#N)cc2-c2ccn3nc(NC(=O)C4CC4)cc3c2)C1
inhibition (enzyme activity, inhibitor; 1 µM): 8%

CNC(=O)Nc1ccc2c(c1)[C@@]1(CC2)OC(=O)N(CC(=O)N(Cc2ccc(F)cc2)[C@@H](C)C(F)(F)F)C1=O
remaining binding (cell-free assay, competition with immobilised ligand; 1 µM): 100%

CS(=O)(=O)Nc1cccc(-c2csc(NC(=O)CSc3nc4nccnc4c(=O)n3CCc3ccccc3)n2)c1
inhibition (enzyme activity, inhibitor; 10 µM): -2%
